According to ChEMBL document CHEMBL1154236, “Monoterpenes from Paeonia albiflora and their inhibitory activity on nitric oxide production by lipopolysaccharide-activated microglia” (J Nat Prod, 2009):

Columns and labels:
N9 [1] = test: Antiinflammatory activity against mouse N9 cells assessed as LPS-induced nitric oxide production at 1 uM after 48 hrs by Griess reaction relative to control; settings: N9, 48 h
N9 [2] = test: Antiinflammatory activity against mouse N9 cells assessed as LPS-induced nitric oxide production at 3 uM after 48 hrs by Griess reaction relative to control; settings: N9, 48 h
N9 [3] = test: Antiinflammatory activity against mouse N9 cells assessed as LPS-induced nitric oxide production at 10 uM after 48 hrs by Griess reaction relative to control; settings: N9, 48 h
N9 [4] = test: Antiinflammatory activity against mouse N9 cells assessed as LPS-induced nitric oxide production at 30 uM after 48 hrs by Griess reaction relative to control; settings: N9, 48 h
N9 [5] = test: Antiinflammatory activity against mouse N9 cells assessed as inhibition of LPS-induced nitric oxide production after 48 hrs by Griess reaction relative to control; settings: N9, 48 h
N9 [6] = test: Cytotoxicity against LPS-stimulated mouse N9 cells at 1 to 30 uM after 48 hrs by MTT assay; format: cell-based; settings: n9, 48 h
Method in brief: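 N9 microglia seeded at 5 × 10^4 cells/well and exposed to compounds with LPS (1 µg/mL) for 48 h. MTT 0.25 mg/mL then added for 3 h at 37 °C. Formazan dissolved in DMSO and absorbance read at 490 nm.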

IC50 (N9 [5])	Compound	NO production (% of LPS control) at 1 µM (N9 [1])	NO production (% of LPS control) at 3 µM (N9 [2])	NO production (% of LPS control) at 10 µM (N9 [3])	NO production (% of LPS control) at 30 µM (N9 [4])	Activity (N9 [6])
> 100 µM	COc1cc(COC[C@H]2O[C@@H](O[C@@]34C[C@H]5[C@@]3(COC(=O)c3ccccc3)[C@H]3O[C@]5(O)C[C@]4(C)O3)[C@H](O)[C@@H](O)[C@@H]2O)ccc1O	107%	106%	99.8%	90.1%	
> 100 µM	C[C@@]12C[C@@]3(O)O[C@@H](O1)[C@]1(COC(=O)c4ccccc4)[C@@H]3C[C@]12O[C@@H]1O[C@H](CO[C@H]2O[C@H](CO)[C@@H](O)[C@H](O)[C@H]2O)[C@@H](O)[C@H](O)[C@H]1O	90.1%	91.5%	85.1%	70.5%	
22.6 µM	CO[C@]12C[C@]3(C)O[C@H](O1)[C@]1(COC(=O)c4ccccc4)[C@@H]2C[C@]13O[C@@H]1O[C@H](COC(=O)c2ccccc2)[C@@H](O)[C@H](O)[C@H]1O	91.9%	95.5%	70.4%	34.9%	
> 100 µM	CO[C@]12C[C@]3(C)O[C@H](O1)[C@]1(COC(=O)c4ccccc4)[C@@H]2C[C@]13O[C@@H]1O[C@H](COC(=O)c2cc(O)c(O)c(O)c2)[C@@H](O)[C@H](O)[C@H]1O	80.8%	113%	108%	102%	
> 100 µM	CO[C@]12C[C@]3(C)O[C@H](O1)[C@]1(COC(=O)c4ccccc4)[C@@H]2C[C@]13O[C@@H]1O[C@H](CO)[C@@H](O)[C@H](O)[C@H]1O	111%	109%	107%	90.4%	
> 100 µM	CO[C@]12C[C@]3(C)O[C@H](O1)[C@]1(CO)[C@@H]2C[C@]13O[C@@H]1O[C@H](CO)[C@@H](O)[C@H](O)[C@H]1O	101%	104%	97.4%	78.9%	
> 100 µM	CO[C@@H]1C[C@]2(C)OC(=O)[C@]3(COC(=O)c4ccccc4)[C@@H]1C[C@@]23O[C@@H]1O[C@H](CO)[C@@H](O)[C@H](O)[C@H]1O	91.5%	91.6%	95.5%	102%	
	C[C@@]12C[C@@]3(O)O[C@@H](O1)[C@]1(COC(=O)c4ccccc4)[C@@H]3C[C@]12O[C@@H]1O[C@H](COC(=O)c2ccccc2)[C@@H](O)[C@H](O)[C@H]1O [BENZOYLPAEONIFLORIN]	86.3%	81.4%	79.5%	68.6%	Toxic
13.5 µM	COc1cc(/C=C/C(=O)CC(=O)/C=C/c2ccc(O)c(OC)c2)ccc1O [CURCUMIN]	86.6%	75.6%	56.1%	35.2%	
	C[C@@]12C[C@@]3(O)O[C@@H](O1)[C@]1(COC(=O)c4ccccc4)[C@@H]3C[C@]12O[C@@H]1O[C@H](COC(=O)c2cc(O)c(O)c(O)c2)[C@@H](O)[C@H](O)[C@H]1O [GALLOYLPAEONIFLORIN]	82.1%	84.4%	62.1%	69.5%	Toxic
> 100 µM	CC12CC3OC4O[C@H](CO)[C@@H](O)[C@H](O)[C@H]4OC34CC1C4(COC(=O)c1ccccc1)C(=O)O2 (stereo not given in full) [LACTIFLORIN]	89.4%	91.5%	86.7%	81.2%	
12.8 µM	C[C@@]12C[C@@]3(O)O[C@@H](O1)[C@]1(COC(=O)c4ccc(O)cc4)[C@@H]3C[C@]12O[C@@H]1O[C@H](COC(=O)c2ccccc2)[C@@H](O)[C@H](O)[C@H]1O [MUDANPIOSIDE C]	71.8%	66.7%	57.5%	38.5%	
> 100 µM	COc1cc(C(=O)OC[C@H]2O[C@@H](O[C@@]34C[C@H]5[C@@]3(CO)[C@H]3O[C@]5(O)C[C@]4(C)O3)[C@H](O)[C@@H](O)[C@@H]2O)ccc1O [MUDANPIOSIDE E]	86.2%	83.9%	80.9%	67.4%	
> 100 µM	C[C@@]12C[C@@]3(O)O[C@@H](O1)[C@]1(COC(=O)c4ccc(O)cc4)[C@@H]3C[C@]12O[C@@H]1O[C@H](CO)[C@@H](O)[C@H](O)[C@H]1O [OXYPAEONIFLORIN]	71.7%	83%	76.6%	76.6%	
> 100 µM	CO[C@H]1O[C@@]2(C)CC(=O)[C@H]3C[C@]2(O)[C@]13COC(=O)c1ccccc1 [PAEONIDANGENIN]	89.9%	91.5%	85%	66.2%	
36.2 µM	CO[C@H]1O[C@@]2(C)CC(=O)[C@H]3C[C@]2(O[C@@H]2O[C@H](COC(=O)c4ccccc4)[C@@H](O)[C@H](O)[C@H]2O)[C@]13COC(=O)c1ccccc1 [PAEONIDANIN A]	86.6%	74.9%	59.1%	57.2%	
13.9 µM	CO[C@H]1O[C@@]2(C)CC(=O)[C@H]3C[C@]2(O[C@@H]2O[C@H](COC(=O)c4cc(O)c(O)c(O)c4)[C@@H](O)[C@H](O)[C@H]2O)[C@]13COC(=O)c1ccccc1 [PAEONIDANIN B]	63%	64.1%	52.2%	43.5%	
> 100 µM	CO[C@H]1O[C@@]2(C)CC(=O)[C@H]3C[C@]2(O[C@@H]2O[C@H](COC(=O)c4ccccc4)[C@@H](O)[C@H](O)[C@H]2O)[C@]13COC(=O)c1ccc(O)cc1 [PAEONIDANIN C]	106%	111%	94.3%	80.3%	
	CO[C@H]1O[C@@]2(C)CC(=O)[C@H]3C[C@]2(O[C@@H]2O[C@H](CO[C@H]4O[C@@]5(C)CC(=O)[C@H]6C[C@]5(O[C@@H]5O[C@H](CO)[C@@H](O)[C@H](O)[C@H]5O)[C@]46COC(=O)c4ccccc4)[C@@H](O)[C@H](O)[C@H]2O)[C@]13COC(=O)c1ccccc1 [PAEONIDANIN D]	112%	96.6%	83.5%	77.1%	Toxic
64.7 µM	C[C@]12CC(=O)[C@H]3C[C@]1(O[C@@H]1O[C@H](CO)[C@@H](O)[C@H](O)[C@H]1O)[C@]3(COC(=O)c1ccccc1)[C@@H](OC[C@H]1O[C@@H](O[C@@]34C[C@H]5[C@@]3(COC(=O)c3ccccc3)[C@H]3O[C@]5(O)C[C@]4(C)O3)[C@H](O)[C@@H](O)[C@@H]1O)O2 [PAEONIDANIN E]	102%	102%	88.8%	69.2%	
	C[C@@]12CC(=O)[C@H]3C[C@]1(O)O[C@H](O2)[C@@H]3COC(=O)c1ccccc1 [PAEONIFLORIGENONE]	92.6%	71.9%	24.5%	26.7%	Toxic
27.8 µM	C[C@@]12C[C@@]3(O)O[C@@H](O1)[C@]1(COC(=O)c4ccccc4)[C@H]3C[C@@]12O[C@@H]1O[C@H](CO)[C@@H](O)[C@H](O)[C@H]1O [PAEONIFLORIN]	100%	87.8%	79.5%	66.7%	
61.8 µM	C[C@@H]1CC(=O)[C@H]2C[C@]1(O)[C@]2(C)COC(=O)c1cc(O)c(O)c(O)c1 [PAEONIFLORONE]	91.3%	83.8%	67.5%	64.1%	
> 100 µM	C[C@]12C[C@@H](O)[C@H]3C[C@]1(O[C@@H]1O[C@H](COC(=O)c4ccccc4)[C@@H](O)[C@H](O)[C@H]1O)[C@]3(COC(=O)c1ccccc1)C(=O)O2 [PAEONIVAYIN]	86.7%	88.3%	82%	82.6%	
